Hits are enriched below; roughly 3.5% of the tested compounds scored in any of these assays.
MrgX1 antagonist: human MrgX1 receptor antagonism, primary screen; MRGX1-HEK293 calcium flux, Fluo-4, BAM8-22 antagonism; stronger effect = lower value; B-score at 10 µM; hit rate 1.3% among 310,000; AID 588676;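 active means calcium-response B-score plate-corrected more than 3 library SD below zero, starting fluorescence within 5 deviations, no agonist response on first addition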;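 further: peak minus trough fluorescence over baseline after final BAM8-22 challenge near maximal dose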
Target sequence (Q96LB2 whole entry, looked up): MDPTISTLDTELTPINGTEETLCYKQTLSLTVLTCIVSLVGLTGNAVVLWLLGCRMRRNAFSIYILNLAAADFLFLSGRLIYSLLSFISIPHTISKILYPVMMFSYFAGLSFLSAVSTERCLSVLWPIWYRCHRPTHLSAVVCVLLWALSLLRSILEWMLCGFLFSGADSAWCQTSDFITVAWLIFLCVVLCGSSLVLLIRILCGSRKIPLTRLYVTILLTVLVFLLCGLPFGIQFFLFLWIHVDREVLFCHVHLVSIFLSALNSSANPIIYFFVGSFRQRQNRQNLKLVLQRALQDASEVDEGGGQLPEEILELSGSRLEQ
MrgX1 ag: human MrgX1 receptor agonism, primary screen. MrgX1-HEK293 cells, Fluo-4 calcium fluorescence, agonist mode; stronger effect = higher value. B-score at 10 µM. hit rate 0.44% among 310,000. AID 588627;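 active means calcium response B-score plate-corrected fluorescence ratio at least 3 library SD, with starting fluorescence B-score inside 5 SD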
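System: HEK293 cells stably expressing human MrgX1 receptor; Dosing: test compound in the initial addition of three; Schedule: overnight plating, then 30 min 37 °C plus 30 min room-temperature dye loading; Detection: kinetic calcium dye fluorescence, Fluo-4 NW; Controls: per-plate positive and negative controls for Z′ factor.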
MrgX1 allo act: human MrgX1 positive allosteric modulation, primary screen | Q96LB2 | MrgX1-HEK293, Fluo-4 calcium flux, FDSS; stronger effect = higher value | B-score at 10 µM | hit rate 0.63% among 310,000;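 active means plate-corrected calcium response at least 3 library SD above typical, normal starting fluorescence, not activating the receptor alone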;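 further: compound read alongside a low EC10 to EC30 dose of BAM8-22 agonist; peak minus trough fluorescence over baseline measured at the second addition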
RGS4 inh: inhibitors of human RGS4. hit rate 0.45% among 310,000. HEK293 M3R/RGS4 inducible, Fluo-4 calcium flux; stronger effect = higher value; triggered by carbachol at its EC20. B-score at 10 µM. P49798;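 active means B-score, a plate-corrected calcium signal, over three deviations above library mean, with baseline fluorescence within five deviations of library mean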;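 further: RGS4 expression induced by doxycycline in cells with stable M3 receptor; B-score is computed from the integrated fluorescence ratio over baseline after carbachol; higher B-score means a larger calcium signal and so more RGS4 inhibition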
Target sequence (P49798 whole entry, looked up): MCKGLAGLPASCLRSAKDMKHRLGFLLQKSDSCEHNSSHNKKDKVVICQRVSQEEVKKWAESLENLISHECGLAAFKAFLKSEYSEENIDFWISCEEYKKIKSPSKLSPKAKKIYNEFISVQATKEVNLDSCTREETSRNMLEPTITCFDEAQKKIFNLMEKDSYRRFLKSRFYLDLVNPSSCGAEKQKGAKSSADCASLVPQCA
RGS4 pot: potentiators or activators of RGS4. B-score at 10 µM. HEK293 M3R/inducible RGS4, carbachol calcium flux Fluo4; stronger effect = lower value. hit rate 0.92% among 310,000;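 active means B-score of the integrated calcium signal more than 4 SD below the library mean, with starting fluorescence not abnormally high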;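 further: negative B-score means reduced calcium response which marks RGS4 activation or potentiation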
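Reagent: ECmax carbachol challenge; Test system: M3R-expressing HEK293 line, RGS4 induced by doxycycline; Schedule: overnight RGS4 induction, 30 min dye load 37 °C, 20 min compound RT; Detection: calcium dye Fluo4 fluorescence; Read-out: Agonist-evoked peak-minus-minimum fluorescence over baseline, integrated ratio, B score.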
An asterisk follows results filed as active; i = inactive; . = not tested or not shown.

SMILES | MrgX1 antagonist | MrgX1 ag | MrgX1 allo act | RGS4 inh | RGS4 pot
O=C(N/N=C/c1ccc2cccc(OCc3ccccc3)c2n1)c1ccc(Br)cc1 | i | i | i | i | -10*
CC(=O)Nc1ccc(S(=O)(=O)NNC(=O)NC23CC4CC(CC(C4)C2)C3)cc1 | i | i | i | i | i
CCCn1c(C(=O)OC)cc2c1ccn2-c1ccc(F)cc1 | i | i | i | i | i
CC1CCCC(C)N1/N=C/c1ccc(C#N)cc1 (stereo not given) | i | i | 8.4* | i | i
Cc1cc(/C=C2\C(=N)N3N=C(C(C)C)SC3=NC2=O)c(C)n1Cc1ccccc1 | i | i | 16* | i | i
Cc1cc(=O)oc2cc(O[C@@H]3O[C@H](CO)[C@@H](O)[C@H](O)[C@H]3O)ccc12 | i | i | i | i | i
Clc1ccc(-c2cn(-c3ccccc3)c3[n+]2CCS3)cc1 | i | i | i | i | -8.7*
CC1CC(C)CN(CCCNC(=O)c2cc3c(=O)[nH]c4ccccc4c3n2C)C1 (stereo not given) | i | i | i | i | i
COc1ccc(C(C(=O)NC2CCCC2)N(C(=O)c2snc(C(N)=O)c2N)c2cccc(O)c2)cc1 (stereo not given) | i | i | 6.5* | i | i
O=C(/C=C/c1ccc(Cl)cc1)N1CCN(c2ccc(Cl)cc2[N+](=O)[O-])CC1 | i | i | i | i | i
O=[N+]([O-])c1sccc1CS(=O)(=O)c1ccccc1 | i | i | i | i | i
COc1cc(C(=O)NC(=S)NNC(=O)c2ccc3c(c2)OCO3)cc(OC)c1OC | i | 60* | i | i | i
CCC1CCCCN1CCCNC(=O)c1cn(CC)c2ccc(S(=O)(=O)N(C)C3CCCCC3)cc2c1=O (stereo not given) | i | i | i | i | i
CCN(C(=O)CSc1nnc(COc2cccc(C)c2)o1)c1nc(C)cs1 | i | i | i | i | i
Cc1ccccc1-n1ncc2c1CC(C)(C)CC2NC(=O)CCN1CCCCC1=O (stereo not given) | i | i | i | i | i
C=CCN1C(=O)C(CC(=O)Nc2ccc(OCCC)cc2)N(CCCN2CCN(Cc3ccccc3)CC2)C1=S (stereo not given) | i | i | 9.4* | i | i
COc1ccc(-c2csc(N(Cc3ccco3)C(=O)c3cccs3)n2)cc1 | -4.8* | i | i | i | i
CCn1c(=O)c(C(=O)NNC(=O)c2ccc(Cl)cc2Cl)c(O)c2ccccc21 | i | 69* | i | i | -7.8*
CNC(=S)N(CCCn1ccnc1)Cc1c(F)cccc1Cl | i | i | i | i | i
CCOC(=O)COc1ccc(C(=O)Nc2cccc(Cl)c2C)cc1 | i | i | i | i | i
C/C(=N\NC(=O)c1ccc(Cn2cc(Br)cn2)o1)c1ccc(NC(=O)c2ccoc2C)cc1 | . | . | . | i | -9.5*
Oc1cccc(/C=N/N(Cc2ccccc2)c2ccccc2)c1 | i | i | i | i | i
Cc1cc(C)cc(OC(C)C(=O)Nc2ccccc2C(=O)NCc2cccnc2)c1 (stereo not given) | i | i | i | i | i
COc1ccc(CCN(Cc2cc3cc(C)cc(C)c3nc2Cl)C(=O)C2CC2)cc1 | i | i | i | i | -7.2*
CCOC(=O)c1sc(N2C(=O)C(O)=C(C(=O)c3ccco3)C2c2ccco2)nc1C (stereo not given) | i | i | i | i | i
SMILES | MrgX1 antagonist | MrgX1 ag | MrgX1 allo act | RGS4 inh | RGS4 pot
CC(C)(C)NC(=O)CN(C(=O)CN1C(=O)C(=O)c2ccccc21)C(C)(C)C | i | i | i | i | i
CCOC1=C/C(=C/c2c(N)n3oc(C)cc3nc2=O)C=CC1=O | i | i | 8.6* | i | i
O=C(CSc1ccc2nnc(-c3ccccn3)n2n1)Nc1cccc(F)c1 | i | i | i | i | i
Nc1nc(N2CCCCC2)nc2ccccc12 | i | i | i | i | -7.2*
Cc1ccccc1C(=O)NCCCNC(=O)c1ccco1 | i | i | i | i | i
CC12CCC(C/C1=N/NC(=O)Nc1ccccc1)C2(C)C (stereo not given) | i | i | 13* | i | i
COc1cc(OC)cc(C(=O)NNC(=O)NC2CCCCC2)c1 | -7* | i | i | i | i
COc1ccc(-c2csc3ncnc(N4CCN(S(=O)(=O)c5ccc(Cl)s5)CC4)c23)cc1 | i | i | i | i | i
Cc1ccccc1CN1CCN(C(=O)c2cc(-c3ccncc3)nc3ccccc23)CC1 | i | i | i | i | -7.1*
CCOC(=O)C1CCN(C2=NC(=O)/C(=C/c3ccc(Cl)cc3)S2)CC1 | i | i | i | i | i
CCOc1ccc(S(=O)(=O)N2CCN(C(=O)Cc3ccc(S(=O)(=O)N4CCOCC4)s3)CC2)cc1 | i | i | i | i | -7.3*
COc1cc(Cl)cc2c1Sc1ccccc1/C2=C/CCN(C)C | i | i | i | i | -7.1*
COc1ccc(N2CC(C(=O)N/N=C/c3cccs3)CC2=O)cc1 (stereo not given) | -6.1* | i | i | i | i
CC1CCCCC1NC(=O)c1c(O)nc2ccccn2c1=O (stereo not given) | i | i | i | i | i
Fc1ccc(Cn2c(SCc3ccc(F)c(F)c3)nnc2C(F)(F)F)cc1 | i | i | i | i | -8.5*
Cc1nn(-c2ccccc2)c(N2CCCC2)c1/C=N/Nc1ccc(S(=O)(=O)Nc2ccccc2)cc1[N+](=O)[O-] | -5.1* | i | i | i | i
CCOC(=O)c1c(-c2ccccc2)oc2ccc(OCC(O)CN(C)C)cc12 (stereo not given) | i | i | i | i | i
CCCn1c2c(c(O)c(C(=O)Nc3nccs3)c1=O)CCCC2 | i | i | i | i | i
CCNc1nc(NCC)nc(SCCOC(=O)Nc2ccccc2)n1 | i | i | 7.7* | i | i
C=CCc1ccc(OCC(O)CN2CCc3ccccc3C2)c(OC)c1 (stereo not given) | i | i | i | i | i
COc1ccccc1Nc1nc(N)nc(CSC(=S)N2CCCCC2)n1 | i | i | i | i | i
O=Nc1ccc(NOC(=O)c2ccccc2)cc1 | i | i | i | i | i
CC(=O)c1ccccc1NC(=O)CCCNC(=O)c1ccc(Cl)cc1 | i | i | i | i | i
CNc1nc(CC(C)=O)ns1 | i | i | i | i | i
CC1=CC2=NC(=O)/C(=C/c3cccn3Cc3ccccc3)C(=N)N2O1 | i | i | i | i | i
COc1ccc(-c2csc3ncnc(N4CCN(c5ccc(OC)cc5)CC4)c23)cc1 | i | i | i | i | i
c1ccc(Cc2ccc(OCCCNC3CCCC3)cc2)cc1 | i | i | i | i | -12*
Cc1cccn2c(=O)c(C=O)c(Cl)nc12 | i | i | i | i | i

Screening data as filed in PubChem.
